Data taken from ChEMBL document CHEMBL1151972, “Cytotoxic asterosaponins capable of promoting polymerization of tubulin from the starfish Culcita novaeguineae” (J Nat Prod, 2009).

Assays:
Tubulin (Sus scrofa) [1] = target: T1, Tubulin (Sus scrofa) (UniProt P02554+P02550); experiment: Induction of pig brain tubulin polymerization assessed as end point promote coefficient at 11.7 uM by first high-throughput screening end-point assay
Summary of the method: (§1)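 Tubulin prepared from pig brain; first high-throughput screening step. Polymerization followed by turbidity, end-point reading of the absorbance change at 350 nm, expressed as Pe (percent end-point promote coefficient). Samples above 20% Pe counted as active. Three independent experiments, eight replicate wells each.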

Tubulin (Sus scrofa) [2] = target: T1, Tubulin (Sus scrofa); experiment: Induction of pig brain tubulin polymerization assessed as kinetic promote coefficient at 11.7 uM by first high-throughput screening end-point assay
Bel-7402 = experiment: Cytotoxicity against human Bel7402 cells after 72 hrs by SRB assay; type: functional, cell-based; settings: Bel-7402, 72 h
Summary of the method: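 Human hepatoma BEL7402 cells; sulforhodamine B protein-staining assay after 72 h exposure. Dose-response curves plotted. IC50 = concentration giving 50% reduction in absorbance relative to control cells. Three independent experiments, each concentration in three replicate wells.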

K562 = experiment: Cytotoxicity against human K562 cells after 72 hrs by MTT assay; type: functional, cell-based; settings: K562, 72 h
Summary of the method: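 Human leukemia K-562 cells; MTT colorimetric viability assay after 72 h exposure. IC50 read from dose-response curves as the concentration giving 50% lower absorbance than control cells. Mean of three independent experiments, triplicate wells per concentration.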

Tubulin (Sus scrofa) [3] = target: T1, Tubulin (Sus scrofa); experiment: Induction of pig brain tubulin polymerization assessed as kinetic promote coefficient at 9.3 uM by first high-throughput screening end-point assay
Tubulin (Sus scrofa) [4] = target: T1, Tubulin (Sus scrofa); experiment: Induction of pig brain tubulin polymerization assessed as end point promote coefficient at 9.3 uM by first high-throughput screening end-point assay; summary of the method: as §1
Tubulin (Sus scrofa) [5] = target: T1, Tubulin (Sus scrofa); experiment: Induction of pig brain tubulin polymerization assessed as kinetic promote coefficient at 8.9 uM by first high-throughput screening end-point assay
Tubulin (Sus scrofa) [6] = target: T1, Tubulin (Sus scrofa); experiment: Induction of pig brain tubulin polymerization assessed as end point promote coefficient at 8.9 uM by first high-throughput screening end-point assay; summary of the method: as §1

T1 sequence (P02550 whole entry, looked up): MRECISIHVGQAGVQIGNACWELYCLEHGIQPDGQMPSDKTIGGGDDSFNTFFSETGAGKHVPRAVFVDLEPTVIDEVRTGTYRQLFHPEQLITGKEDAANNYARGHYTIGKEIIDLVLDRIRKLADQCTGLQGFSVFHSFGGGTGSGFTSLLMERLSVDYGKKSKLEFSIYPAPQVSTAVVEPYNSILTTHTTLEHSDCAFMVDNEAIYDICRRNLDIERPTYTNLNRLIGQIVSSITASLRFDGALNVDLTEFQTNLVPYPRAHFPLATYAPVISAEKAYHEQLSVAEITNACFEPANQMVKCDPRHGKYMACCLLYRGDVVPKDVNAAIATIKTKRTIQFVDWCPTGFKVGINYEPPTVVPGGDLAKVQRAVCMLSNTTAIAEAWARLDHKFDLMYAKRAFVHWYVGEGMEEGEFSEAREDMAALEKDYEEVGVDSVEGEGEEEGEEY
T1 sequence (P02554 whole entry, looked up): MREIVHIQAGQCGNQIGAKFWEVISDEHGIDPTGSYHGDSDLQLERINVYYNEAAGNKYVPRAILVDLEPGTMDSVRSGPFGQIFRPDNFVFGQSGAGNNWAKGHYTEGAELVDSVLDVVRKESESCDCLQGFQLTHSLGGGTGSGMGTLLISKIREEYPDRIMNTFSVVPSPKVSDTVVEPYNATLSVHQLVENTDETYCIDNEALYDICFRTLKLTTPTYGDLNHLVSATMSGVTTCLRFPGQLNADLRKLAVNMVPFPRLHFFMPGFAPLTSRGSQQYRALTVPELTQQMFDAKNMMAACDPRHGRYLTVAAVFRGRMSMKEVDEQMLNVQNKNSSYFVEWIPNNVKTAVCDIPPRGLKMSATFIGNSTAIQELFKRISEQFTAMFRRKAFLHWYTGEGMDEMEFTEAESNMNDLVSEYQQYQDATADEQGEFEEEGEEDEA

Row | SMILES | Activity (Tubulin (Sus scrofa) [1]) [%] | Activity (Tubulin (Sus scrofa) [2]) [%] | IC50 (Bel-7402) [µM] | IC50 (K562) [µM] | Activity (Tubulin (Sus scrofa) [3]) [%] | Activity (Tubulin (Sus scrofa) [4]) [%] | Activity (Tubulin (Sus scrofa) [5]) [%] | Activity (Tubulin (Sus scrofa) [6]) [%]
1 | CC(=O)O[C@H]1C(=O)[C@@]2(C)[C@H]([C@H](OC(=O)c3ccccc3)[C@]3(O)C[C@H](OC(=O)[C@H](O)[C@@H](NC(=O)c4ccccc4)c4ccccc4)C(C)=C1C3(C)C)[C@]1(OC(C)=O)CO[C@@H]1C[C@@H]2O | 32 | 100 | – | – | – | – | – | –
2 | CC[C@@]1(O)C(=O)OCc2c1cc1n(c2=O)Cc2cc3cc(O)ccc3nc2-1 [HYDROXYCAMPTOTHECIN] | – | – | 0.4 | 0.18 | – | – | – | –
3 | CO[C@@H]1[C@@H](O)[C@H](O[C@H]2[C@H](O[C@@H]3[C@@H](O)[C@H](O[C@H]4C[C@@H]5C(=CC[C@]6(C)[C@@H]([C@H](C)CC[C@H](OS(=O)(=O)O)C(C)C)CC[C@@H]56)[C@@]5(C)CC[C@H](OS(=O)(=O)O)C[C@H]45)O[C@H](CO)[C@H]3O)OC[C@@H](O)[C@@H]2O)O[C@H](C)[C@H]1O [NOVAEGUINOSIDE C] | – | – | 0.7 | 1.3 | 149 | 42 | – | –
4 | CO[C@@H]1[C@@H](O)[C@H](O[C@H]2[C@H](O[C@@H]3[C@@H](O)[C@H](O[C@H]4C[C@@H]5C(=CC[C@]6(C)[C@@H]([C@H](C)/C=C/[C@@H](C)[C@@H](C)C(=O)NCCS(=O)(=O)O)CC[C@@H]56)[C@@]5(C)CC[C@H](OS(=O)(=O)O)C[C@H]45)O[C@H](CO)[C@H]3O)OC[C@@H](O)[C@@H]2O)O[C@H](C)[C@H]1O [NOVAEGUINOSIDE D] | – | – | 4.1 | 4.6 | – | – | 85 | 23
